Drawing on ChEMBL document CHEMBL1157787, “Design, synthesis and evaluation of progesterone-adenine hybrids as bivalent inhibitors of P-glycoprotein-mediated multidrug efflux” (Bioorg Med Chem Lett, 2010), this text covers Activity for 8 molecules.

Series [1] has as its system K562. Briefly: Cytotoxicity against human K562 cells expressing very low P-glycoprotein at 10 uM after 24 hrs relative to control.
The target in series [2] is T1, ATP-dependent translocase ABCB1 (Homo sapiens, UniProt P08183). In words: Inhibition of P-glycoprotein-mediated daunorubicin efflux in K562/R7 human leukemic cells overexpressing P-glycoprotein assessed as intracellular accumulation of daunorubicin at 10 uM after 1 hr by flow cytometry relative to progesterone. Type of series: cell-based. The arrangement: scale not given: the % may be the effect or the level left. In short, it runs like this: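 Pgp-overexpressing resistant K562/R7 human leukemic cells; intracellular daunorubicin (1 μM) accumulation measured with compound at 10 μM. Accumulation with progesterone (10 μM) was set as 100%, and compound values were expressed as percent of that, with standard deviation.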
T1 sequence (P08183 whole entry): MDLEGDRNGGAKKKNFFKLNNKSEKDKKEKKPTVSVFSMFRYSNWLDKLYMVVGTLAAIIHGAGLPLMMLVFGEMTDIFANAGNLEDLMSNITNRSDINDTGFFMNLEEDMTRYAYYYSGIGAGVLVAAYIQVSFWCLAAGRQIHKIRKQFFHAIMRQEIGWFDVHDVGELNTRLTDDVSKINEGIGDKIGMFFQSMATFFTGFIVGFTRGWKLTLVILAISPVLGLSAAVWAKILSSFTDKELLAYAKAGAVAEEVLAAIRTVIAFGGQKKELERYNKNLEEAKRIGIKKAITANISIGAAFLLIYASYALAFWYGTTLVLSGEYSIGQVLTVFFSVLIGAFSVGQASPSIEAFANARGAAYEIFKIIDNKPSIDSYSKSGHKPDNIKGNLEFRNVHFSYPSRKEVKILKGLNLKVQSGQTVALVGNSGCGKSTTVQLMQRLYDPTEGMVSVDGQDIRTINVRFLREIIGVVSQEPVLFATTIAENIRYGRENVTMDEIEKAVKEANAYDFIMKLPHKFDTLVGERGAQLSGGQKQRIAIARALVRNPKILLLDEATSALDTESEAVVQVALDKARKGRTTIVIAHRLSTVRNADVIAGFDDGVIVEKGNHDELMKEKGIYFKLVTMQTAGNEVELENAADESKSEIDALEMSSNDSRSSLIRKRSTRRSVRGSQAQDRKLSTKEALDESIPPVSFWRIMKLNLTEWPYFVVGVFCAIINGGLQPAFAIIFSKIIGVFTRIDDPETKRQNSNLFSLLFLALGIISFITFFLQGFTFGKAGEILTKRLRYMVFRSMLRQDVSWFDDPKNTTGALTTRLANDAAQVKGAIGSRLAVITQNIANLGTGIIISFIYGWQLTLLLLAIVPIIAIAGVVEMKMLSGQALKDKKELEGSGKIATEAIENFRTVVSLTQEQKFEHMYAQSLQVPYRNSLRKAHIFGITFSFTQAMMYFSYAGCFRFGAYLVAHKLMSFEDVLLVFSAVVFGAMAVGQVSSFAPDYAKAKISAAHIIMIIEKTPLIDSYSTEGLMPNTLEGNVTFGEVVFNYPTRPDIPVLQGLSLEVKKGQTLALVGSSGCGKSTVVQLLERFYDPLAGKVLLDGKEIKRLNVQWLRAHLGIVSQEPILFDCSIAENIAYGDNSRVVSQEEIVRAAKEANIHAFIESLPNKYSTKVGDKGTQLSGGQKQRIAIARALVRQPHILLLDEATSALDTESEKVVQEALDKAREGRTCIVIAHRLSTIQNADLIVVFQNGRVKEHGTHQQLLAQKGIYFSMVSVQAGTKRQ

Series [3] has as its target T1, ATP-dependent translocase ABCB1. In words: Inhibition of P-glycoprotein-mediated daunorubicin efflux in K562/R7 human leukemic cells overexpressing P-glycoprotein assessed as intracellular accumulation of daunorubicin at 10 uM after 1 hr by flow cytometry. Type of series: cell-based. Details: scale not given: the % may be the effect or the level left. The method in brief: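 K562/R7 human leukemic cells overexpressing Pgp; intracellular daunorubicin (1 μM) accumulation measured with test compounds at 10 μM. Progesterone (10 μM) served as positive control; accumulation with progesterone set as 100%, values expressed as percent of progesterone accumulation; standard deviation reported.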

As for `C[C@]12CC[C@H]3[C@@H](CCC4=CC(=O)CC[C@@]43C)[C@@H]1CC[C@@H]2C(=O)NC/C=C/Cn1cnc2c(N)ncnc21`, the Activity in series [1] stood at 80%; in series [2] it was 72.2%.

For the molecule `C[C@]12CC[C@H]3[C@@H](CCC4=CC(=O)CC[C@@]43C)[C@@H]1CC[C@@H]2C(=O)NC/C=C\Cn1cnc2c(N)ncnc21`, the Activity is on record as 80% in series [1] and 86.2% in series [2].

Regarding `C[C@]12CC[C@H]3[C@@H](CCC4=CC(=O)CC[C@@]43C)[C@@H]1CC[C@@H]2C(=O)NCCCCn1cnc2c(N)ncnc21`, the Activity in series [1] was 80%; in series [2], 78%.

With `C[C@]12CC[C@H]3[C@@H](CCC4=CC(=O)CC[C@@]43C)[C@@H]1CC[C@@H]2C(=O)NCCCCCCn1cnc2c(N)ncnc21`, the Activity is 80% in series [1] and 110.9% in series [2].

Consider `C[C@]12CC[C@H]3[C@@H](CCC4=CC(=O)CC[C@@]43C)[C@@H]1CC[C@@H]2C(=O)NC[C@H]1CC[C@H](Cn2cnc3c(N)ncnc32)CC1`, for which the Activity came out at 80% in series [1] and 98.9% in series [2].

For the molecule `C[C@]12CC[C@H]3[C@@H](CCC4=CC(=O)CC[C@@]43C)[C@@H]1CC[C@@H]2C(=O)NCc1ccc(Cn2cnc3c(N)ncnc32)cc1`, the values for the Activity in series [1] and in series [2] were 80% and 98.1%, respectively.

Consider `C[C@]12CC[C@H]3[C@@H](CCC4=CC(=O)CC[C@@]43C)[C@@H]1CC[C@@H]2C(=O)NCC#CCn1cnc2c(N)ncnc21`, for which the Activity in series [1] was found to be 80%; in series [2] it was 61.2%.

On to `CC(=O)[C@H]1CC[C@H]2[C@@H]3CCC4=CC(=O)CC[C@]4(C)[C@H]3CC[C@]12C` [PROGESTERONE], for which the Activity in series [3] turned out to be 25%.
